In brackets after ≈: the same amount, converted by molar mass.
Assays:
Type in all cases: functional
Staphylococcus aureus [1] = assay: Antibacterial activity against high-level methicillin-resistant Staphylococcus aureus SRM1648 with deltarel-lytH region after 24 hrs by serial twofold dilution method; settings: SRM1648, 24 h
In short: (§1)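 Agar dilution MIC: tryptic soy agar plates carried serial twofold dilutions of antibiotic. Overnight tryptic soy broth cultures were diluted to about 10⁶ CFU/ml, and 1 μl of each suspension was spotted onto the plates. Plates were incubated 24 h at 37°C, then MICs were scored.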

Staphylococcus aureus [2] = assay: Antibacterial activity against high-level methicillin-resistant Staphylococcus aureus SR-17164 with lytH gene inactivated by insertion sequence IS1182 measured after 24 hrs by serial twofold dilution method; settings: SR17164, 24 h; in short: as §1
Staphylococcus aureus [3] = assay: Antibacterial activity against high-level methicillin-resistant Staphylococcus aureus SR-17164 harboring intact lytH gene after 24 hrs by serial twofold dilution method; settings: SR17164, 24 h; in short: as §1
Staphylococcus aureus [4] = assay: Antibacterial activity against high-level methicillin-resistant Staphylococcus aureus SR-17164 harboring lytH::IS1182 gene after 24 hrs by serial twofold dilution method; settings: SR17164, 24 h; in short: as §1
Staphylococcus aureus [5] = assay: Antibacterial activity against high-level methicillin-resistant Staphylococcus aureus SRM551 harboring active lytH and llm gene after 24 hrs by serial twofold dilution method; settings: SRM551, 24 h; in short: as §1
Staphylococcus aureus [6] = assay: Antibacterial activity against high-level methicillin-resistant Staphylococcus aureus SRM563 harboring active lytH gene and inactive llm gene after 24 hrs by serial twofold dilution method; settings: SRM563, 24 h; in short: as §1
Staphylococcus aureus [7] = assay: Antibacterial activity against high-level methicillin-resistant Staphylococcus aureus SR-17164 harboring inactive lytH gene and active llm gene after 24 hrs by serial twofold dilution method; settings: SR17164, 24 h; in short: as §1
Staphylococcus aureus [8] = assay: Antibacterial activity against high-level methicillin-resistant Staphylococcus aureus SRM1832 harboring inactive lytH and inactive llm gene after 24 hrs by serial twofold dilution method; settings: SRM1832, 24 h; in short: as §1
Staphylococcus aureus [9] = assay: Antibacterial activity against high-level methicillin-resistant Staphylococcus aureus SRM1648 harboring inactive lytH gene and active llm gene after 24 hrs by serial twofold dilution method; settings: SRM1648, 24 h; in short: as §1
Staphylococcus aureus [10] = assay: Antibacterial activity against high-level methicillin-resistant Staphylococcus aureus SRM1816 harboring inactive lytH and inactive llm gene after 24 hrs by serial twofold dilution method; settings: SRM1816, 24 h; in short: as §1
Staphylococcus aureus [11] = assay: Antibacterial activity against high-level methicillin-resistant Staphylococcus aureus SRM1663 harboring inactive lytH gene and active llm gene after 24 hrs by serial twofold dilution method; settings: SRM1663, 24 h; in short: as §1
Staphylococcus aureus [12] = assay: Antibacterial activity against high-level methicillin-resistant Staphylococcus aureus SRM1825 harboring inactive lytH and inactive llm gene after 24 hrs by serial twofold dilution method; settings: SRM1825, 24 h; in short: as §1
Staphylococcus aureus [13] = assay: Antibacterial activity against low-level methicillin-resistant Staphylococcus aureus SR-17238 after 24 hrs by serial twofold dilution method; settings: SR17238, 24 h; in short: as §1
Staphylococcus aureus [14] = assay: Antibacterial activity against methicillin-resistant Staphylococcus aureus SRM2148 containing pSR108 harboring deletion in rel-lytH region after 24 hrs by serial twofold dilution method; settings: SRM2148, 24 h
Staphylococcus aureus [15] = assay: Antibacterial activity against methicillin-resistant Staphylococcus aureus SRM2149 containing pSR108 harboring deletion in rel-lytH region after 24 hrs by serial twofold dilution method; settings: SRM2149, 24 h
Staphylococcus aureus [16] = assay: Antibacterial activity against methicillin-resistant Staphylococcus aureus SRM2150 containing pSR108 harboring deletion in rel-lytH region after 24 hrs by serial twofold dilution method; settings: SRM2150, 24 h
Staphylococcus aureus [17] = assay: Antibacterial activity against methicillin-resistant Staphylococcus aureus SRM2151 containing pSR108 harboring deletion in rel-lytH region after 24 hrs by serial twofold dilution method; settings: SRM2151, 24 h
Staphylococcus aureus [18] = assay: Antibacterial activity against low-level methicillin-resistant Staphylococcus aureus SR-20118 after 24 hrs by serial twofold dilution method; settings: SR20118, 24 h; in short: as §1
Staphylococcus aureus [19] = assay: Antibacterial activity against low-level methicillin-resistant Staphylococcus aureus SR-20137 after 24 hrs by serial twofold dilution method; settings: SR20137, 24 h; in short: as §1
Staphylococcus aureus [20] = assay: Antibacterial activity against low-level methicillin-resistant Staphylococcus aureus SR-20202 after 24 hrs by serial twofold dilution method; settings: SR20202, 24 h; in short: as §1
Staphylococcus aureus [21] = assay: Antibacterial activity against low-level methicillin-resistant Staphylococcus aureus SR-20280 after 24 hrs by serial twofold dilution method; settings: SR20280, 24 h; in short: as §1
Staphylococcus aureus [22] = assay: Antibacterial activity against methicillin-resistant Staphylococcus aureus SRM1664 containing pSR100 harboring deletion in rel-lytH region after 24 hrs by serial twofold dilution method; settings: SRM1664, 24 h
Staphylococcus aureus [23] = assay: Antibacterial activity against methicillin-resistant Staphylococcus aureus SRM1665 containing pSR108 harboring deletion in rel-lytH region after 24 hrs by serial twofold dilution method; settings: SRM1665, 24 h

Structure (SMILES) | MIC (Staphylococcus aureus [1]) [µg/mL] | MIC (Staphylococcus aureus [2]) [µg/mL] | MIC (Staphylococcus aureus [3]) [µg/mL] | MIC (Staphylococcus aureus [4]) [µg/mL] | MIC (Staphylococcus aureus [5]) [µg/mL] | MIC (Staphylococcus aureus [6]) [µg/mL] | MIC (Staphylococcus aureus [7]) [µg/mL] | MIC (Staphylococcus aureus [8]) [µg/mL] | MIC (Staphylococcus aureus [9]) [µg/mL] | MIC (Staphylococcus aureus [10]) [µg/mL] | MIC (Staphylococcus aureus [11]) [µg/mL] | MIC (Staphylococcus aureus [12]) [µg/mL] | MIC (Staphylococcus aureus [13]) [µg/mL] | other results
C[C@@H](O)[C@H]1C(=O)N2C(C(=O)O)=C(SCCNC=N)C[C@H]12 [IMIPENEM ANHYDROUS] | 50 (≈ 167 µM) | 100 (≈ 334 µM) | 50 (≈ 167 µM) | 100 (≈ 334 µM) | 50 (≈ 167 µM) | 0.39 (≈ 1.3 µM) | 100 (≈ 334 µM) | 50 (≈ 167 µM) | 100 (≈ 334 µM) | 25 (≈ 83.5 µM) | 100 (≈ 334 µM) | 50 (≈ 167 µM) | ≤ 0.1 | 
COc1cccc(OC)c1C(=O)N[C@@H]1C(=O)N2[C@@H]1SC(C)(C)[C@@H]2C(=O)O [METHICILLIN] | 1600 (≈ 4210 µM) | 1600 (≈ 4210 µM) | 800 (≈ 2100 µM) | 1600 (≈ 4210 µM) | 800 (≈ 2100 µM) | 12.5 (≈ 32.9 µM) | 1600 (≈ 4210 µM) | 800 (≈ 2100 µM) | 1600 (≈ 4210 µM) | 100 (≈ 263 µM) | 1600 (≈ 4210 µM) | 400 (≈ 1050 µM) | 6.3 (≈ 16.6 µM) | MIC (Staphylococcus aureus [14]): 12.5 µg/mL (≈ 32.9 µM); MIC (Staphylococcus aureus [15]): 25 µg/mL (≈ 65.7 µM); MIC (Staphylococcus aureus [16]): 50 µg/mL (≈ 131 µM); MIC (Staphylococcus aureus [17]): 6.3 µg/mL (≈ 16.6 µM); MIC (Staphylococcus aureus [18]): 12.5 µg/mL (≈ 32.9 µM); MIC (Staphylococcus aureus [19]): 12.5 µg/mL (≈ 32.9 µM); MIC (Staphylococcus aureus [20]): 25 µg/mL (≈ 65.7 µM); MIC (Staphylococcus aureus [21]): 6.3 µg/mL (≈ 16.6 µM); MIC (Staphylococcus aureus [22]): 6.3 µg/mL (≈ 16.6 µM); MIC (Staphylococcus aureus [23]): 25 µg/mL (≈ 65.7 µM)
Cc1nnc(SCC2=C(C(=O)O)N3C(=O)[C@@H](NC(=O)Cn4cnnn4)[C@H]3SC2)s1 [CEFAZOLIN] |  |  |  |  | 200 (≈ 440 µM) | 12.5 (≈ 27.5 µM) | 400 (≈ 880 µM) | 200 (≈ 440 µM) | 400 (≈ 880 µM) | 100 (≈ 220 µM) | 400 (≈ 880 µM) | 200 (≈ 440 µM) |  | 
